m5-HT2A agonist: mouse HTR2A agonism via beta-arrestin recruitment; P35363; CHO-K1 mHTR2A beta-arrestin complementation, luminescence; percent of 30 µM serotonin response; activation, % at 7.6 µM; 360,000 tested, 0.66% active;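 active = activation above a run cutoff, the mean activation of all tested compounds plus 3 SD, cut at about 14% in these data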;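 note: 0% = plate median of compound wells and 100% = 30 µM serotonin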
TAAR1 ag: human TAAR1 agonism; AID 624467; activation, % at 3 µM; Q96RJ0; 360,000 tested, 0.99% active; CHO RD-HGA16 TAAR1, Fluo-8 calcium fluorescence; vehicle wells 0%, saturating PEA agonist 100%;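 active = activation above the mean activation of all test compounds in the run plus 3 SD, cut at about 38% in these data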
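Test system: RD-HGA16 (CHO) cells co-expressing Gα16 and hTAAR1 | Doses: Single dose, 3 µM | Schedule: 17-24 h seeding, 75 min 37 °C dye, 30 min RT | Evaluation: % activation from peak over basal fluorescence ratio, DMSO-to-PEA scaled | Technique: Kinetic Fluo-8 calcium fluorescence | Benchmarks: Low control DMSO, high control PEA (EC100)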
MC4R antag cAMP: human MC4R antagonism in cAMP assay. P32245. MC4R-expressing cells, MTII-stimulated cAMP, LANCE TR-FRET. inhibition, % at 6.5 µM. 360,000 tested, 0.48% active. AID 540295;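 active = inhibition above its plate's cutoff, the mean of tested wells on that plate plus 3 SD, cut at about 29% in these data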;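 note: 0% = Melanotan II alone and 100% = Melanotan II plus saturating MCL0020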
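Assay system: human MC4R-expressing U2OS cells; reagent: Melanotan II stimulation of cells; dosing: 6.5 µM single dose; timing: compound 30 min, challenge 1 h, detection 1 h; signal: TR-FRET cAMP assay; replicates: one well per compound, no replicates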
MC4R barr agon: activates human MC4R beta-arrestin recruitment. P32245. U2OS MC4R beta-arrestin complementation, luminescence; percent of melanotan II response, DMSO zero. activation, % at 8.9 µM. 360,000 tested, 0.98% active;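 active = activation above a per-plate cutoff, the mean activation of sample wells on that plate plus 3 SD, cut at about 8% in these data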
TAAR1 antag: antagonists of human TAAR1; Q96RJ0; CHO RD-HGA16 TAAR1, Fluo-8 calcium fluorescence, antagonist; inhibition, % at 3 µM; 360,000 tested, 1.5% active; AID 624466;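 active = inhibition above a per-plate cutoff, the mean inhibition of test compounds on that plate plus 3 SD, cut at about 49% in these data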;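 note: 0% = DMSO plus EC80 beta-PEA response and 100% = DMSO alone without agonist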
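System: RD-HGA16 CHO cells with stable hTAAR1 and Gα16 | Probe or stimulus: EC80 β-phenethylamine stimulus | Dosing: 3 µM, single point | Times: Dye loading 75 min at 37 °C, then 30 min room temperature | Measured by: Fluo-8 calcium-sensitive fluorescence | Read-out basis: % inhibition of agonist calcium response | Replicates: n of 1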
Beta2AR agonist: agonists of human beta-2 adrenergic receptor inducing internalization | P07550 | Am2.2-beta2AR cells, FAP receptor internalization, flow cytometry | response, % (concentration not given with the values) | 340,000 tested, 0.43% active | AID 504454;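 active = response above a set limit, near 3 SD of response in nonfluorescent compounds, cut at about 42% in these data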
Target sequence (P07550 whole entry, looked up): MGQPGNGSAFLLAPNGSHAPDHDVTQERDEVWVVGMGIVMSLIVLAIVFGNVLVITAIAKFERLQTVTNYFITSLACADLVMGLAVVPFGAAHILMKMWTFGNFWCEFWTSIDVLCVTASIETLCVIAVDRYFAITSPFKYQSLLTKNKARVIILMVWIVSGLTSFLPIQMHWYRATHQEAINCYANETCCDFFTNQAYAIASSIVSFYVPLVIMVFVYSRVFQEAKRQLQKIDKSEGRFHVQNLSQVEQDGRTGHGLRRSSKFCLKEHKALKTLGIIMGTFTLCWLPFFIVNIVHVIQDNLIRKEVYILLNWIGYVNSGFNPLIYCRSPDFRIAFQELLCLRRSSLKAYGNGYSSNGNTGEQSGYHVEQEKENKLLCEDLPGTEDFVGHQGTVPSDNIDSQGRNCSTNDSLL
MC4R barr conf: human MC4R beta-arrestin agonism confirmation; shares compounds with MC4R barr agon; U2OS MC4R beta-arrestin recruitment, luminescence; scaled DMSO 0%, Melanotan II 100%; activation, % at 8.9 µM; 2,400 tested, 31% active;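 active = mean activation across replicates above the hit cutoff set in the earlier primary screen, cut at about 8% in these data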
MOR-DOR barr ag: OPRM1-OPRD1 heterodimer agonism counter-screen; shares compounds with MC4R barr agon; U2OS PathHunter beta-arrestin, beta-gal luminescence; percent of deltorphin B response, DMSO zero; activation, % at 9.2 µM; 2,400 tested, 5.8% active;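 active = mean activation across replicates exceeds the hit threshold derived in the earlier primary screen, cut at about 18% in these data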;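 note: 100% = deltorphin B at 0.9 µM final and 0% = DMSO alone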
The depositor's hits bear a star; . = not tested or not shown. This is a sample that favours compounds with a hit; in the whole collection about 4.3% have one here.

SMILES	m5-HT2A agonist	TAAR1 ag	MC4R antag cAMP	MC4R barr agon	TAAR1 antag	Beta2AR agonist	MC4R barr conf	MOR-DOR barr ag
CCc1nc(NCC2CC2)c2nnn(Cc3ccccc3)c2n1	5	30	-1	12*	0	.	4	10
CCc1nnc(NC(=O)CN2CCC(O)(c3ccccc3OC)CC2)s1	-1	11	11	1	5	-2	.	.
NC(=O)CSc1n[nH]c(=O)n1CCc1ccccc1	6	0	-6	-2	-12	-3	.	.
Cc1cc(C)c(Cn2c(=O)n(CCCC(=O)NCc3ccco3)c(=O)c3sccc32)c(C)c1	2	1	0	33*	4	-3	-1	7
CCOC(=O)N/N=C\c1ccc(OC/C=C/c2ccccc2)cc1	14	1	2	11*	4	0	0	5
O=C(Nc1ccc2c(c1)OCO2)c1cc(-c2ccc(O)cc2)on1	-3	6	-5	11*	-12	10	4	7
O=C(NCc1ccccc1)[C@H]1CCCN1C(=O)[C@H]1CCCN1C(=O)c1ccccc1C(F)(F)F	.	1	.	.	-15	.	.	.
O=C(CN(C1CCCCC1)S(=O)(=O)c1ccccc1)N1CCCC1	1	-3	2	-1	-2	2	.	.
Cc1ccc(/C=C/C(=O)Nc2nnc(SCc3ccc(C#N)cc3)s2)o1	3	5	9	51*	-6	0	0	4
COc1cc(/C=C2/CC/C(=C/c3ccc(O)c(OC)c3)C2=O)ccc1O	-2	40*	-12	55*	67*	-12	32*	18*
CC(OC(=O)Cc1ccc(Cl)cc1)C(=O)NC1CCCCC1C (centres undefined)	-2	0	7	-3	-33	-2	.	.
CCOC(=O)[C@@H]1[C@H]2COc3ccccc3[C@@H]2N2C(=O)N(c3cccc(C)c3)C(=O)[C@]12C	1	0	8	-3	14	5	.	.
Cc1c(C(=O)N2CCOCC2)oc2ccc(S(=O)(=O)N3CCCC3)cc12	1	10	11	-1	2	4	.	.
O=C1N/C(=N\N=C\c2cccs2)SC1Cc1cccc(Cl)c1 (centres undefined)	0	0	-2	12*	18	-5	1	9
CC(C)(CNC(=O)c1ccc(-c2ccccc2Cl)o1)N1CCOCC1	-7	-1	-4	-1	-13	0	.	.
NC(=O)CSc1ncc(-c2ccc([N+](=O)[O-])cc2)[nH]1	4	2	5	-2	-8	-1	.	.
CCCS(=O)(=O)NC(=O)C1(C)CCCN(C(=O)c2cc(C)n(C(C)(C)C)n2)C1 (centres undefined)	8	2	4	0	5	.	.	.
CCN(CC)CCOC(=O)/C=C/c1ccccc1	-3	2	0	0	-44	5	.	.
Cc1ccc2cc(/C=N/NC(=O)[C@H]3C[C@@H]3c3ccccc3)c(Cl)nc2c1	-4	4	7	24*	-10	1	3	4
Cc1ccc(/C=C/C(=O)Nc2sc3c(c2C#N)CCCC3)o1	-1	4	-4	28*	-2	3	-2	3
COC(=O)C1=C(C)N(C)C(=NCc2ccc3c(c2)OCO3)NC1c1cccc(C(F)(F)F)c1 (centres undefined)	.	12	.	.	-12	.	.	.
COc1ccc(C(=O)NCCc2cc3ccc(C)c(C)c3[nH]c2=O)cc1OC	-1	2	0	1	0	-5	.	.
COC(=O)[C@@]12C[C@@H](CC(=O)NCCc3ccccc3OC)C(=O)N(Cc3cccc4ccccc34)C1=CCC(C)(C)C2	1	23	.	.	-19	.	.	.
Cc1c(CCOC(=O)C23CC4(C)CC(C)(CC(C)(C4)C2)C3)sc[n+]1CC(=O)c1ccccc1	-7	0	-2	17*	-3	6	16*	18
CCOC(=O)c1ccc(NC(=O)c2nc[nH]c2C(=O)NCCCCNC(=O)c2[nH]cnc2C(=O)Nc2ccc(C(=O)OCC)cc2)cc1	2	5	5	1	31	5	.	.
SMILES	m5-HT2A agonist	TAAR1 ag	MC4R antag cAMP	MC4R barr agon	TAAR1 antag	Beta2AR agonist	MC4R barr conf	MOR-DOR barr ag
CCCCCCCCCCS(=O)(=O)N/N=C/c1ccc([N+](=O)[O-])cc1	-1	4	10	13*	-4	9	7	2
Cc1onc(-c2ccccc2Cl)c1C(=O)NC(=S)NCC(=O)c1ccccc1	-2	10	3	19*	-12	11	4	5
O=C(CSc1nccc(-c2ccc(Br)cc2)n1)NCCc1ccccc1	-5	3	6	12*	-2	-1	1	4
O=C(NCc1csc2ccccc12)Nc1cc(Cl)cc(Cl)c1	-4	21	14	16*	-6	-3	-1	4
CC1=C(SCCC#N)S/C(=C2\SC(C)=C(SCCC#N)S2)S1	1	4	-5	19*	23	6	6	7
O=C(N/N=C/c1ccc(OCc2ccccc2)cc1)c1cccs1	-3	30	1	13*	8	7	20*	8
C=CCN(C(=O)CN1CCCCC1)c1nc(-c2ccccc2)cs1	-5	-3	1	4	-11	-6	.	.
O=C1N/C(=N\N=C\c2cccs2)SC1Cc1ccc(Cl)cc1 (centres undefined)	-2	5	-4	15*	11	1	4	5
CCC(=O)NC1=C(NC(C)c2ccccc2)C(=O)c2ccccc2C1=O (centres undefined)	9	4	3	0	0	-7	.	.
CCN1CCN(C(c2cccs2)C(C)NC(=O)C(=O)N2CCCCC2)CC1 (centres undefined)	-3	2	-2	-2	-28	4	.	.
Cc1ccsc1-c1nc(-c2ccccc2)c(-c2ccccc2)[nH]1	3	9	0	10*	12	-4	11*	5
Cc1nc(C)c(NC(=O)N2CCc3ccccc32)cc1NC(=O)N1CCc2ccccc21	-2	13	19	25*	-9	1	-3	0
O=C(CCSc1nnc(-c2ccco2)o1)Nc1ccccc1	-3	15	8	-1	-14	-3	.	.
O=C(COC(=O)c1ccccc1OC(F)F)Nc1ccc(N2CCCCC2)cc1	0	5	-2	11*	2	-4	-1	4
CCOc1ccc(NC(=S)NC(=O)/C=C/c2ccc(C)cc2)c([N+](=O)[O-])c1	2	-1	-18	38*	14	7	17*	6

Assay outcomes from PubChem.
